pIC50: −log10 of the molar value.
Legend:
[1] = Cytotoxicity against mouse RAW264.7 cells assessed as cell survival at 100 uM after 24 hrs by MTT assay relative to control; format: cell-based; conditions: read-out: Activity
Procedure, shortened: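 RAW264.7 seeded 5 × 10^3/well for 24 h at 37 °C, 5% CO2. Samples dissolved in DMSO and diluted in DMEM to final 100 μM with 1% DMSO; 1% DMSO as solvent control, cell-free medium as blank. After 24 h, MTT added for 4 h; medium removed, formazan dissolved in DMSO, absorbance read at 490 nm. % inhibition computed relative to solvent control after blank subtraction.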

RAW264.7 = experiment: Antiinflammatory activity in mouse RAW264.7 cells assessed as inhibition of LPS-induced nitric oxide production preincubated for 1 hr followed by LPS stimulation and measured after 24 hrs by Griess reagent based assay; format: functional, cell-based

| pIC50 (RAW264.7) | Compound | viability at 24 h, 100 µM [1] |
| --- | --- | --- |
| 4.66 | COc1cc(CC[C@H]2C[C@H](O)[C@@H](O)[C@@H](c3ccc(O)c(OC)c3)O2)ccc1O | > 90% |
| 4.49 | C[C@@H]1C[C@H]2[C@@H]3CCC4=CC(=O)C=C[C@]4(C)[C@@]3(F)[C@@H](O)C[C@]2(C)[C@@]1(O)C(=O)CO [DEXAMETHASONE] | – |
| 4.76 | COc1cc(C(=O)C[C@H]2C[C@@H](O)C[C@@H](c3ccc(O)c(OC)c3)O2)ccc1O | > 90% |
| < 4.30 | COc1cc(C(=O)C[C@H]2C[C@H](O)C[C@@H](c3ccc(O)c(OC)c3)O2)ccc1O | > 90% |
| < 4.30 | COc1cc(C[C@H](O)[C@@H]2C[C@@H](O)C[C@H](c3ccc(O)c(OC)c3)O2)ccc1O | > 90% |
| 4.58 | COc1cc(C[C@H]2O[C@@H](CC(=O)c3ccc(O)c(OC)c3)C[C@H]2O)ccc1O | > 90% |
| < 4.30 | COc1cc(C[C@@H](O)[C@@H]2C[C@@H](O)[C@@H](c3ccc(O)c(OC)c3)[C@H](c3ccc(O)c(OC)c3)O2)ccc1O | > 90% |
| < 4.30 | COc1cc(CC[C@H]2C[C@H](O)[C@H](O)[C@@H](c3ccc(O)c(OC)c3)O2)ccc1O | > 90% |
| < 4.30 | COc1cc(C[C@@H](O)[C@H]2C[C@H](O)[C@@H](c3ccc(O)c(OC)c3)[C@H](c3ccc(O)c(OC)c3)O2)ccc1O | > 90% |
| 4.63 | COc1cc(C[C@@H](O)[C@@H]2C[C@@H](O)[C@@H](c3cc(OC)c(O)c(OC)c3)[C@H](c3ccc(O)c(OC)c3)O2)ccc1O | > 90% |
